According to PMC5260863 (Journal of medicinal chemistry, 2016):
Where “and” joins values, the source holds several entries; their conditions need not be identical. Equal values may be shown once.

Assays:
[1] = test system: HEK293 lysate; experiment: HEK293 lysate inhibition assay; format: biochemical, human; conditions: read-out: IC50 HEK293, mean of at least three experiments ± SEM
[2] = test system: MV4–11 cells; experiment: Western blot analysis of MV4–11 cells; format: cell-based, human; conditions: for AcHH3 and AcHH4 at varied doses: 6 hours
Summary of the method: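 Cells were seeded at 500k cells/mL in 6-well plates and pre-incubated 24 h. They were then exposed to test compound at 100 nM for 24 h, or at varied doses for 6 h. Pellets were lysed in RIPA (Tris, NaCl, EDTA, SDS, deoxycholate, Triton X-100), sonicated, spun 15 min at 4°C, then heated in β-mercaptoethanol/LDS at 90°C. Primary antibody ran overnight at 4°C. Bands were normalized to actin, n ≥ 2.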

[3] = test system: human PBMCs; experiment: Human peripheral blood mononuclear cell analysis; format: cell-based
[4] = test system: MV4–11 cells; experiment: MV4–11 EC50 analysis; format: cell-based, human
[5] = test system: RPMI-8226 cells; experiment: Cell viability, CellTiter-Blue; format: cell-based, human; conditions: even at mM concentrations
[6] = test system: HEK293 cells; experiment: HEK293 EC50 analysis; format: cell-based, human; conditions: 48 hours of treatment
[7] = ESI-LCMS glucuronidation assay; format: in vitro ADME, human; conditions: 12 hours at 37°C; for glucuronidation in human liver microsomes with UDP Glucuronic acid: alamethicin, ESI-LCMS
Summary of the method: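 Pooled mixed-gender human liver microsomes at 250 µg/mL in 100 mM Tris HCl, pH 7.5. Alamethicin 1 µg/mL and MgCl2 5 mM (final), rocked 15 min at 4°C for pore formation. Test compound (5 mM stock) added with UDPGA (50 mM stock) or water, rocked 12 h at 37°C. Quenched with water/acetonitrile/formic acid 47:50:3, centrifuged 15000g. Supernatant analysed by reversed-phase ESI-LCMS TIC.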

[8] = test system: HeLa cells; experiment: HeLa EC50 analysis; format: cell-based, human; conditions: 48 hours of treatment
[9] = target: recombinant HDAC3 (Homo sapiens, UniProt O15379); experiment: Recombinant HDAC Vmax study; format: biochemical
[10] = target: recombinant HDAC1 (Homo sapiens, UniProt Q13547); experiment: Recombinant HDAC Vmax study; format: biochemical
Sequence of recombinant HDAC1 (Q13547 whole entry): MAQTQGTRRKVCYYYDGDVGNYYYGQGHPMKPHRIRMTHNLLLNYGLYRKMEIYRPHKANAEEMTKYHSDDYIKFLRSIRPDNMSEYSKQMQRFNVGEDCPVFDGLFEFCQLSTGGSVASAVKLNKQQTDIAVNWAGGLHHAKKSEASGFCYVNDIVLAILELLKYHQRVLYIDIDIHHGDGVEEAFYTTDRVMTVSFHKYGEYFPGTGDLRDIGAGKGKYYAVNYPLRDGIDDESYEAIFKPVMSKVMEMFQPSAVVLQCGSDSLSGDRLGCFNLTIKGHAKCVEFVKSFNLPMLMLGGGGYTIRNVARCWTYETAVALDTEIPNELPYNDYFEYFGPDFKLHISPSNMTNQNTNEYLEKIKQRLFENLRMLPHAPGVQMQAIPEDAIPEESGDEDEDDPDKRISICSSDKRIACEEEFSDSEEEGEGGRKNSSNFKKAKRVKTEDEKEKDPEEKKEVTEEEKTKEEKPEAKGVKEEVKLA

Sequence of recombinant HDAC3 (O15379 whole entry): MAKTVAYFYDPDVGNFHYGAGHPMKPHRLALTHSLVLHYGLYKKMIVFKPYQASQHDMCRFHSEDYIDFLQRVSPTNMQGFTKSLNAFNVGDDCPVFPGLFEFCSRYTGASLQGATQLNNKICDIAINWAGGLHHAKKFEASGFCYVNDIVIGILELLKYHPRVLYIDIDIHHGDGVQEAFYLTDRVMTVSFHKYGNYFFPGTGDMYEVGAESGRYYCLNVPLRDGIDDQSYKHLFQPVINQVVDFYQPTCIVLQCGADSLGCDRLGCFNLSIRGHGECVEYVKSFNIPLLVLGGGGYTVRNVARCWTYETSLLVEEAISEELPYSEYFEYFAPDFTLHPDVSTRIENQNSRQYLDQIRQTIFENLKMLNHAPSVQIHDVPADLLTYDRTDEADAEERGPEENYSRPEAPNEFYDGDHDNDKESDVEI
Sequence of recombinant HDAC3 (Q9Y618 395-489 partner limits assumed): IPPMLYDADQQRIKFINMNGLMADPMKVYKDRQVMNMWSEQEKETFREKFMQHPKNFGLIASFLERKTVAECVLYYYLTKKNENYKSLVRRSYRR

Structure (SMILES): CCCCCCNNC(=O)c1ccc(CNC(=O)/C=C/c2ccccc2)cc1 [3e, N-(4-(2-hexylhydrazine-1-carbonyl)benzyl)cinnamamide]
- IC50 [1]: 1720 ± 139 nM

Structure (SMILES): CCCCNNC(=O)c1ccco1 [1g, N’-butylfuran-2-carbohydrazide]
- IC50 [1]: > 10000 nM

Structure (SMILES): CCCCNNC(=O)c1cccnc1 [1d, N’-butylnicotinohydrazide]
- IC50 [1]: 4680 ± 909 nM

Structure (SMILES): O=C(NCc1ccc(C(=O)NNCCC(F)(F)F)cc1)c1ccccc1 [2f, N-(4-(2-(3,3,3-trifluoropropyl)hydrazine-1-carbonyl)benzyl)benzamide]
- IC50 [1]: 1230 ± 136 nM

Structure (SMILES): CCCCCCCCNNC(=O)c1ccc(CNC(=O)c2ccccc2)cc1 [2i, N-(4-(2-octylhydrazine-1-carbonyl)benzyl)benzamide]
- IC50 [1]: > 10000 nM

Structure (SMILES): CCCCNNC(=O)c1ccc(OC)cc1 [1a, N’-butyl-4-methoxybenzohydrazide]
- IC50 [1]: 727 ± 10.8 nM

Structure (SMILES): C/C=C/CNNC(=O)c1ccc(CNC(=O)c2ccccc2)cc1 [2a, (E)-N-(4-(2-(but-2-en-1-yl)hydrazine-1-carbonyl)benzyl)benzamide]
- IC50 [1]: > 10000 nM

Structure (SMILES): CCNNC(=O)c1ccc(CNC(=O)/C=C/c2ccccc2)cc1 [3a, N-(4-(2-ethylhydrazine-1-carbonyl)benzyl)cinnamide]
- IC50 [1]: 171 ± 34.2 nM

Structure (SMILES): Cc1[nH]c2ccccc2c1CCNCc1ccc(/C=C/C(=O)NO)cc1 [Panobinostat, panobinostat, reference compound]
- Acetylated Tubulin (AcTub) levels ([2]; 100 nM, 24 hours, marker of HDAC6 inhibition): the only inhibitor to raise Acetylated Tubulin (AcTub) levels at this concentration
- concentration at which toxicity toward PBMCs is displayed ([3]; 24 hours treatment): 10 nM

Structure (SMILES): CCCCCCCCCCNNC(=O)c1ccc(CNC(=O)c2ccccc2)cc1 [2k, N-(4-(2-decylhydrazine-1-carbonyl)benzyl)benzamide]
- IC50 [1]: > 10000 nM

Structure (SMILES): CC(C)NNC(=O)c1ccc(CNC(=O)c2ccccc2)cc1 [2b, N-(4-(2-isopropylhydrazine-1-carbonyl)benzyl)benzamide]
- IC50 [1]: > 10000 nM

Structure (SMILES): CCCNNC(=O)c1ccc(CNC(=O)/C=C/c2ccccc2)cc1 [3b, N-(4-(2-propylhydrazine-1-carbonyl)benzyl)cinnamamide]
- decrease in EC50 in MV4–11 cells compared to 2d ([4]; vs 2d): ~2.5 fold
- kill curve against RPMI-8226 [5]: incomplete kill curves
- killing of HEK293 cells [6]: Neither 11, 2d, nor 3b display effective killing of this solid tumor cell line
- glucuronidation in human liver microsomes with UDP Glucuronic acid [7]: not readily glucuronidated
- upregulation of Acetylated Histones H3 and H4 (AcHH3/AcHH4) ([2]; 100 nM, 24 hours): higher upregulation of Acetylated Histones H3 and H4 (AcHH3/AcHH4) than vorinostat and entinostat
- AcHH3 and AcHH4 at varied doses [2]: dose-dependent increase in AcHH3 and AcHH4
- killing of HeLa cells [8]: Neither 1l, 2d, nor 3b display effective killing of this solid tumor cell line
- toxicity toward PBMCs compared to panobinostat ([3]; 24 hours treatment): superior toxicity (less PBMC killing) than panobinostat

Structure (SMILES): CCCCNNC(=O)CCc1ccccc1 [1h, N’-butyl-3-phenylpropanehydrazide]
- IC50 [1]: > 10000 nM

Structure (SMILES): O=C(CCCCCCC(=O)Nc1ccccc1)NO [vorinostat, reference compound]
- mode of inhibition, HDAC3 (Lineweaver-Burke plot) [9]: competitive inhibition
- mode of inhibition, HDAC1 (Lineweaver-Burke plot) [10]: competitive inhibition
- glucuronidation in human liver microsomes with UDP Glucuronic acid [7]: presence of the o-glucuronidated metabolite

Structure (SMILES): CCCCCCNNC(=O)c1ccc(CNC(=O)c2ccccc2)cc1 [2j, N-(4-(2-hexylhydrazine-1-carbonyl)benzyl)benzamide]
- IC50 [1]: 550 ± 134 nM

Structure (SMILES): CCCCCCCNNC(=O)c1ccc(CNC(=O)c2ccccc2)cc1 [2h, N-(4-(2-heptylhydrazine-1-carbonyl)benzyl)benzamide]
- IC50 [1]: 2160 ± 896 nM

Structure (SMILES): O=C(NCc1ccc(C(=O)NNCC2CC2)cc1)c1ccccc1 [2g, N-(4-(2-(cyclopropylmethyl)hydrazine-1-carbonyl)benzyl)benzamide]
- IC50 [1]: 1620 ± 196 nM

Structure (SMILES): CCCNNC(=O)c1ccc(CNC(=O)c2ccccc2)cc1 [2d, N-(4-(2-propylhydrazine-1-carbonyl)benzyl)benzamide]
- mode of inhibition, HDAC1 (Lineweaver-Burke plot) [10]: mixed inhibition
- killing of HEK293 cells [6]: Neither 11, 2d, nor 3b display effective killing of this solid tumor cell line
- metabolites in human liver microsomes ([7]; with and without UDPGA, no NADPH added): Neither vessel contained any detectable metabolites other than parent compound
- upregulation of Acetylated Histones H3 and H4 (AcHH3/AcHH4) ([2]; 100 nM, 24 hours): higher upregulation of Acetylated Histones H3 and H4 (AcHH3/AcHH4) than vorinostat and entinostat
- AcHH3 and AcHH4 at varied doses [2]: dose-dependent increase in AcHH3 and AcHH4
- killing of HeLa cells [8]: Neither 1l, 2d, nor 3b display effective killing of this solid tumor cell line
- toxicity toward PBMCs compared to panobinostat ([3]; 24 hours treatment): superior toxicity (less PBMC killing) than panobinostat
- less toxicity toward PBMCs than 3b ([3]; vs 3b, until the high micromolar range): 10 fold and ~ 10 fold

Structure (SMILES): CCCCNNC(=O)c1ccc(Oc2ccccc2)cc1 [1c, N’-butyl-4-phenoxybenzohydrazide]
- IC50 [1]: 1690 ± 298 nM

Structure (SMILES): CCCCNNC(=O)c1ccc(CNC(=O)c2ccccc2)cc1 [1l, N-(4-(2-butylhydrazine-1-carbonyl)benzyl)benzamide]
- killing of HEK293 cells [6]: Neither 11, 2d, nor 3b display effective killing of this solid tumor cell line
- upregulation of Acetylated Histones H3 and H4 (AcHH3/AcHH4) ([2]; 100 nM, 24 hours): higher upregulation of Acetylated Histones H3 and H4 (AcHH3/AcHH4) than vorinostat and entinostat
- AcHH3 and AcHH4 at varied doses [2]: dose-dependent increase in AcHH3 and AcHH4
- killing of HeLa cells [8]: Neither 1l, 2d, nor 3b display effective killing of this solid tumor cell line

Structure (SMILES): CCCCCNNC(=O)c1ccc(CNC(=O)/C=C/c2ccccc2)cc1 [3d, N-(4-(2-pentylhydrazine-1-carbonyl)benzyl)cinnamide]
- IC50 [1]: 691 ± 54.7 nM

Structure (SMILES): CCCCNNC(=O)c1cccs1 [1f, N’-butylthiophene-2-carbohydrazide]
- IC50 [1]: 3460 ± 669 nM

Structure (SMILES): O=C(NCc1ccc(C(=O)NNCC2CCC2)cc1)c1ccccc1 [2m, N-(4-(2-(cyclobutylmethyl)hydrazine-1-carbonyl)benzyl)benzamide]
- IC50 [1]: 1880 ± 212 nM

Structure (SMILES): CCNNC(=O)c1ccc(CNC(=O)c2ccccc2)cc1 [2l, N-(4-(2-ethylhydrazine-1-carbonyl)benzyl)benzamide]
- IC50 [1]: 427 ± 110 nM

Structure (SMILES): CC/C=N/NC(=O)c1ccc(CNC(=O)c2ccccc2)cc1 [2c, (E)-N-(4-(2-propylidenehydrazine-1-carbonyl)benzyl)benzamide]
- activity against MV4–11 cells ([4]; doses as high as 250 µM, negative control): no appreciable activity
- IC50 [1]: > 10000 nM
- upregulation of Acetylated Histones H3 and H4 (AcHH3/AcHH4) ([2]; 100 nM, 24 hours): no appreciable ability to increase acetylation of histones H3 and H4

Structure (SMILES): CCCCNNC(=O)/C=C/c1ccccc1 [1i, N’-butylcinnamohydrazide]
- IC50 [1]: 1440 ± 86.1 nM

Structure (SMILES): CCCCNNC(=O)c1cccc2ccccc12 [1j, N’-butyl-1-napthohydrazide]
- IC50 [1]: > 10000 nM

Structure (SMILES): CCCCNNC(=O)c1cc2ccccc2o1 [1b, N’-butylbenzofuran-2-carbohydrazide]
- IC50 [1]: 1690 ± 38 nM
